Source: ChEMBL document CHEMBL5724801, “EUbOPEN Chemogenomics Library - Multiplex” (2024)
Several values for one entry are separate records, joined by “and”; a condition that tells them apart may be missing. Equal values may be shown once.

Test system: Fibroblast
Assay: Multiplex assay against human fibroblast
Type: toxicity, cell-based
How it was run: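 Four dyes were applied at seeding to live cells: Hoechst33342, BioTracker Green Microtubule Cytoskeleton Dye, MitoTracker Red and Annexin V Alexa Fluor 680. Imaging after compound addition used a CQ1 microscope at 37°C and 5% CO2. CellPathfinder machine-learning gating then sorted cells into Hoechst high-intensity objects or normal cells, normal cells into healthy, pyknosed or fragmented nuclei, and pyknosed cells into mitotic or apoptotic, with tubulin, mitochondrial-mass and membrane-permeability phenotypes given as per cents of healthy-nucleus cells.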

[1] = 12 h, 1 µM, compound concentration 1 uM
[2] = 12 h, 10 µM, compound concentration 10 uM
[3] = 24 h, 1 µM, compound concentration 1 uM
[4] = 24 h, 10 µM, compound concentration 10 uM
[5] = 48 h, 1 µM, compound concentration 1 uM
[6] = 48 h, 10 µM, compound concentration 10 uM

## O=C(O)c1cc2ccccc2c(Cc2c(O)c(C(=O)O)cc3ccccc23)c1O [PAMOIC ACID]
[1]
  Population Apoptotic (%): 54% and 32%
  Population Fragmented Nuclei (%): 10% and 23%
  Population Healthy Nuclei (%): 81% and 56%
  Population Hoechst High Intensity Objects (%): 2% and 6%
  Population Membrane Permeable-Phenotype (%): 0% and 6%
  Population Mitochondria Different-Phenotype (%): 2% and 8%
  Population Mitotic Cells (%): 45% and 67%
  Population Normal (%): 97% and 93%
  Population Pyknosed Nuclei (%): 7% and 19%
  Population Tubulin-Different-Phenotype (%): 20% and 34%
  Total Cell Count: 147 and 154
[2]
  Population Apoptotic (%): 40% and 37%
  Population Healthy Nuclei (%): 80% and 51%
  Population Hoechst High Intensity Objects (%): 4%
  Population Membrane Permeable-Phenotype (%): 1% and 3%
  Population Mitochondria Different-Phenotype (%): 5% and 3%
  Population Mitotic Cells (%): 60% and 62%
  Population Normal (%): 95%
  Population Pyknosed Nuclei (%): 11% and 24%
  Population Tubulin-Different-Phenotype (%): 23% and 51%
  Total Cell Count: 132 and 156
[3]
  Population Apoptotic (%): 33% and 32%
  Population Fragmented Nuclei (%): 10% and 23%
  Population Healthy Nuclei (%): 86% and 58%
  Population Hoechst High Intensity Objects (%): 3% and 6%
  Population Membrane Permeable-Phenotype (%): 0% and 9%
  Population Mitochondria Different-Phenotype (%): 2% and 11%
  Population Mitotic Cells (%): 66% and 68%
  Population Normal (%): 96% and 93%
  Population Tubulin-Different-Phenotype (%): 17% and 39%
  Total Cell Count: 156 and 147
[4]
  Population Apoptotic (%): 50% and 40%
  Population Healthy Nuclei (%): 77% and 52%
  Population Hoechst High Intensity Objects (%): 2% and 5%
  Population Membrane Permeable-Phenotype (%): 1% and 3%
  Population Mitochondria Different-Phenotype (%): 1% and 5%
  Population Mitotic Cells (%): 50% and 59%
  Population Normal (%): 97% and 94%
  Population Pyknosed Nuclei (%): 13%
  Population Tubulin-Different-Phenotype (%): 20% and 39%
  Total Cell Count: 138 and 170
[5]
  Population Apoptotic (%): 25% and 38%
  Population Fragmented Nuclei (%): 12% and 23%
  Population Healthy Nuclei (%): 79% and 58%
  Population Hoechst High Intensity Objects (%): 4% and 3%
  Population Membrane Permeable-Phenotype (%): 0% and 9%
  Population Mitochondria Different-Phenotype (%): 2% and 8%
  Population Mitotic Cells (%): 75% and 61%
  Population Normal (%): 95% and 96%
  Population Pyknosed Nuclei (%): 8% and 17%
  Population Tubulin-Different-Phenotype (%): 23% and 44%
  Total Cell Count: 155 and 152
[6]
  Population Apoptotic (%): 50% and 60%
  Population Fragmented Nuclei (%): 19% and 32%
  Population Healthy Nuclei (%): 72% and 60%
  Population Hoechst High Intensity Objects (%): 5% and 3%
  Population Membrane Permeable-Phenotype (%): 2% and 3%
  Population Mitochondria Different-Phenotype (%): 5% and 1%
  Population Mitotic Cells (%): 50% and 40%
  Population Normal (%): 94% and 96%
  Population Pyknosed Nuclei (%): 7% and 6%
  Population Tubulin-Different-Phenotype (%): 29% and 28%
  Total Cell Count: 136 and 156

## c1ccc2nc(N3CCNCC3)ccc2c1 [QUIPAZINE]
[1]
  Population Apoptotic (%): 13.95% and 10%
  Population Fragmented Nuclei (%): 15.05% and 6.28%
  Population Healthy Nuclei (%): 64.08% and 79.23%
  Population Hoechst High Intensity Objects (%): 0%
  Population Membrane Permeable-Phenotype (%): 2.27% and 0.61%
  Population Mitochondria Different-Phenotype (%): 9.09% and 6.71%
  Population Mitotic Cells (%): 86.05% and 90%
  Population Normal (%): 100%
  Population Pyknosed Nuclei (%): 20.87% and 14.49%
  Population Tubulin-Different-Phenotype (%): 9.09% and 19.51%
  Total Cell Count: 206 and 207
[2]
  Population Fragmented Nuclei (%): 10.34% and 8.29%
  Population Healthy Nuclei (%): 70.94% and 74.63%
  Population Hoechst High Intensity Objects (%): 0%
  Population Membrane Permeable-Phenotype (%): 3.47% and 5.23%
  Population Mitotic Cells (%): 94.74% and 74.29%
  Population Normal (%): 100%
  Population Pyknosed Nuclei (%): 18.72% and 17.07%
  Population Tubulin-Different-Phenotype (%): 13.19% and 23.53%
  Total Cell Count: 203 and 205
[3]
  Population Apoptotic (%): 15.79% and 12%
  Population Fragmented Nuclei (%): 7.37% and 6.28%
  Population Healthy Nuclei (%): 75.12% and 82.51%
  Population Hoechst High Intensity Objects (%): 0%
  Population Membrane Permeable-Phenotype (%): 4.91% and 2.72%
  Population Mitochondria Different-Phenotype (%): 6.75% and 7.61%
  Population Mitotic Cells (%): 84.21% and 88%
  Population Normal (%): 100%
  Population Pyknosed Nuclei (%): 17.51% and 11.21%
  Population Tubulin-Different-Phenotype (%): 11.04% and 17.93%
  Total Cell Count: 217 and 223
[4]
  Population Apoptotic (%): 17.65% and 35.71%
  Population Fragmented Nuclei (%): 10.5% and 7.62%
  Population Healthy Nuclei (%): 73.97% and 79.82%
  Population Hoechst High Intensity Objects (%): 0%
  Population Membrane Permeable-Phenotype (%): 3.7% and 3.37%
  Population Mitochondria Different-Phenotype (%): 3.09% and 6.74%
  Population Mitotic Cells (%): 82.35% and 64.29%
  Population Normal (%): 100%
  Population Pyknosed Nuclei (%): 15.53% and 12.56%
  Population Tubulin-Different-Phenotype (%): 16.05% and 25.84%
  Total Cell Count: 219 and 223
[5]
  Population Apoptotic (%): 57.14% and 58.33%
  Population Fragmented Nuclei (%): 12.6% and 5.91%
  Population Healthy Nuclei (%): 82.06% and 88.64%
  Population Hoechst High Intensity Objects (%): 0%
  Population Membrane Permeable-Phenotype (%): 2.33% and 4.1%
  Population Mitotic Cells (%): 42.86% and 41.67%
  Population Normal (%): 100%
  Population Pyknosed Nuclei (%): 5.34% and 5.45%
  Population Tubulin-Different-Phenotype (%): 4.19% and 11.79%
  Total Cell Count: 262 and 220
[6]
  Population Apoptotic (%): 35.71% and 45%
  Population Fragmented Nuclei (%): 10.74% and 6.5%
  Population Healthy Nuclei (%): 84.07% and 85.37%
  Population Hoechst High Intensity Objects (%): 0%
  Population Membrane Permeable-Phenotype (%): 1.32% and 4.76%
  Population Mitochondria Different-Phenotype (%): 6.61% and 0.48%
  Population Mitotic Cells (%): 64.29% and 55%
  Population Normal (%): 100%
  Population Pyknosed Nuclei (%): 5.19% and 8.13%
  Total Cell Count: 270 and 246

## CCC(=O)N1CCN(c2ccc(-n3c(=O)ccc4cnc5ccc(-c6cnc7ccccc7c6)cc5c43)cc2C(F)(F)F)CC1 [TORIN1]
[2]
  Population Healthy Nuclei (%): 60% and 44%
  Population Membrane Permeable-Phenotype (%): 1%
  Population Mitochondria Different-Phenotype (%): 5% and 0%
  Population Mitotic Cells (%): 72% and 65%
  Population Normal (%): 94% and 90%
  Population Tubulin-Different-Phenotype (%): 62% and 64%
  Total Cell Count: 155 and 131
[4]
  Population Healthy Nuclei (%): 57%
  Population Membrane Permeable-Phenotype (%): 0%
  Population Mitochondria Different-Phenotype (%): 10% and 5%
  Population Mitotic Cells (%): 66% and 56%
  Population Normal (%): 96% and 93%
  Population Tubulin-Different-Phenotype (%): 62% and 59%
  Total Cell Count: 137 and 128
[6]
  Population Apoptotic (%): 80%
  Population Healthy Nuclei (%): 72% and 62%
  Population Membrane Permeable-Phenotype (%): 0% and 8%
  Population Mitotic Cells (%): 20% and 46%
  Population Normal (%): 96% and 95%
  Population Pyknosed Nuclei (%): 10%
  Population Tubulin-Different-Phenotype (%): 67% and 61%
  Total Cell Count: 127 and 136

## CC(C)(C)c1ccc(S(=O)(=O)Nc2ccc(Cl)cc2C(=O)c2cc[n+]([O-])cc2)cc1 [VERCIRNON]
[1]
  Population Apoptotic (%): 63% and 50%
  Population Fragmented Nuclei (%): 19% and 27%
  Population Healthy Nuclei (%): 65% and 46%
  Population Hoechst High Intensity Objects (%): 2% and 7%
  Population Membrane Permeable-Phenotype (%): 1% and 6%
  Population Mitochondria Different-Phenotype (%): 3% and 1%
  Population Mitotic Cells (%): 36% and 50%
  Population Normal (%): 97% and 92%
  Population Pyknosed Nuclei (%): 15% and 25%
  Population Tubulin-Different-Phenotype (%): 20% and 41%
  Total Cell Count: 148 and 152
[2]
  Population Apoptotic (%): 59% and 48%
  Population Fragmented Nuclei (%): 14% and 30%
  Population Healthy Nuclei (%): 64% and 44%
  Population Hoechst High Intensity Objects (%): 3% and 5%
  Population Membrane Permeable-Phenotype (%): 3% and 8%
  Population Mitochondria Different-Phenotype (%): 1% and 10%
  Population Mitotic Cells (%): 40% and 51%
  Population Normal (%): 96% and 94%
  Population Pyknosed Nuclei (%): 21% and 25%
  Population Tubulin-Different-Phenotype (%): 46% and 66%
  Total Cell Count: 107 and 114
[3]
  Population Apoptotic (%): 55% and 54%
  Population Fragmented Nuclei (%): 23% and 25%
  Population Healthy Nuclei (%): 62% and 57%
  Population Hoechst High Intensity Objects (%): 0% and 7%
  Population Membrane Permeable-Phenotype (%): 4% and 7%
  Population Mitochondria Different-Phenotype (%): 1%
  Population Mitotic Cells (%): 45%
  Population Normal (%): 99% and 92%
  Population Pyknosed Nuclei (%): 14% and 16%
  Population Tubulin-Different-Phenotype (%): 27% and 40%
  Total Cell Count: 141 and 142
[4]
  Population Apoptotic (%): 66% and 41%
  Population Fragmented Nuclei (%): 16% and 32%
  Population Healthy Nuclei (%): 66% and 42%
  Population Hoechst High Intensity Objects (%): 1% and 0%
  Population Mitochondria Different-Phenotype (%): 2% and 9%
  Population Mitotic Cells (%): 33% and 58%
  Population Normal (%): 98% and 99%
  Population Pyknosed Nuclei (%): 16% and 24%
  Population Tubulin-Different-Phenotype (%): 40% and 82%
  Total Cell Count: 114 and 120
[5]
  Population Apoptotic (%): 61% and 62%
  Population Fragmented Nuclei (%): 29% and 32%
  Population Healthy Nuclei (%): 58% and 55%
  Population Hoechst High Intensity Objects (%): 1% and 6%
  Population Membrane Permeable-Phenotype (%): 1% and 6%
  Population Mitochondria Different-Phenotype (%): 1% and 9%
  Population Mitotic Cells (%): 38% and 37%
  Population Normal (%): 98% and 93%
  Population Pyknosed Nuclei (%): 12% and 11%
  Population Tubulin-Different-Phenotype (%): 25% and 37%
  Total Cell Count: 151 and 145
[6]
  Population Apoptotic (%): 62% and 46%
  Population Fragmented Nuclei (%): 22% and 42%
  Population Healthy Nuclei (%): 64% and 46%
  Population Hoechst High Intensity Objects (%): 2% and 4%
  Population Mitochondria Different-Phenotype (%): 0% and 12%
  Population Mitotic Cells (%): 37% and 53%
  Population Normal (%): 97% and 95%
  Population Pyknosed Nuclei (%): 13% and 11%
  Population Tubulin-Different-Phenotype (%): 38% and 72%
  Total Cell Count: 120 and 122
